Measurements gathered from unrelated publications.
Lines come from different studies, so protocols differ.
Target: Carbonic anhydrase 1 (CA1, Homo sapiens, UniProt P00915)
Effect on: enzyme activity
Mode: inhibitor

SMILES | method | Ki
Cn1cnc([N+](=O)[O-])c1Sc1ncnc2nc[nH]c12 |  | 12.4 µM
C[n+]1cc(C(=O)[O-])ccc1O | stopped-flow | > 100 µM
NS(=O)(=O)c1nnc(NC(=O)CCC2CCCCO2)s1 (centres unmarked) | stopped-flow | 0.75 µM
Cc1cc(=O)oc2cc(OCCCCSC#N)ccc12 | stopped-flow | > 100 µM
CN(C)CCC(c1ccccc1)c1ccccn1 (centres unmarked) |  | 13.9 µM
CC1(C)CCN(CC(=O)Nc2nnc(S(N)(=O)=O)s2)CC1 | stopped-flow | 0.0541 µM
COc1cc(C)c(/C=C/C(C)=C/C=C/C(C)=C/C(=O)O)c(C)c1C |  | 7.68 µM
CC(C)(C)CCC(=O)Nc1nnc(S(N)(=O)=O)s1 | stopped-flow | 0.267 µM
CCOC(=O)c1ccc(=O)oc1 | stopped-flow | > 100 µM
C[C@H]1CCC[C@H](C(=O)Nc2nnc(S(N)(=O)=O)s2)C1 (racemic) | stopped-flow | 0.0639 µM
Cc1cncc(CN2CCC(=C3c4ccc(Cl)cc4CCc4cccnc43)CC2)c1 | absorbance | 9.95 µM
O=C(O)c1cccc(=O)o1 | stopped-flow | > 100 µM
Nc1nc2c(ncn2COCCO)c(=O)[nH]1 |  | 7.31 µM
NCCCC(=O)Nc1nnc(S(N)(=O)=O)s1 | stopped-flow | 0.155 µM
O=C(Oc1ccc(Cl)cc1)c1ccc(=O)oc1 | stopped-flow | > 100 µM
N#CSCc1cc(=O)oc2cc(O)ccc12 | stopped-flow | > 100 µM
C#CCNC(=O)c1ccc(=O)oc1 | stopped-flow | > 100 µM
OCCOCCN1CCN(C(c2ccccc2)c2ccc(Cl)cc2)CC1 (centres unmarked) |  | 10.3 µM
Cc1ccccc1CC(=O)Nc1nnc(S(N)(=O)=O)s1 | stopped-flow | 0.0518 µM
O=C(OCc1cn(-c2ccccc2)nn1)c1ccc(=O)oc1 | stopped-flow | > 100 µM
